EC50 and Ki data for 31 compounds are collected here from ChEMBL document CHEMBL2163218, “Design, synthesis, and biological and structural evaluations of novel HIV-1 protease inhibitors to combat drug resistance” (J Med Chem, 2012).

In test [1] the test system is Human immunodeficiency virus 1. The test is described as follows: Antiviral activity against multidrug resistant HIV1 MDRC4 infected in HEK293 cells assessed as reduction in viral replication incubated for 48 hrs by luciferase reporter based assay. The class given is functional, organism-based. The following applies: Human immunodeficiency virus 1, MDRC4, HEK293, 48 h. For orientation: Reporter assays use an easily measured gene product as a stand-in for the process of interest.

Test [2] relates to Human immunodeficiency virus 1. The test is described as follows: Antiviral activity against multidrug resistant HIV1 MDR1 containing protease M46I, I54V, V82A and L90M mutant infected in HEK293 cells assessed as reduction in viral replication incubated for 48 hrs by luciferase reporter based assay. The class given is functional, organism-based. The conditions noted are these: Human immunodeficiency virus 1, MDR1, HEK293, 48 h.

For test [3], the system named is Human immunodeficiency virus 1. The test is described as follows: Antiviral activity against wild type HIV1 infected in HEK293 cells assessed as reduction in viral replication incubated for 48 hrs by luciferase reporter based assay. It is filed as functional, organism-based. The conditions noted are these: Human immunodeficiency virus 1, HEK293, 48 h.
Test [4] has as its system Human immunodeficiency virus 1. The test is described as follows: Antiviral activity against wild type HIV1 clade B isolated form HIV1 patient infected in HEK293 cells assessed as reduction in viral replication incubated for 48 hrs by luciferase reporter based assay. The class given is functional, organism-based. The following applies: Human immunodeficiency virus 1, clade B, HEK293, 48 h.

Test [5] relates to Human immunodeficiency virus 1. Kind of test: Antiviral activity against wild type HIV1 clade A isolated form HIV1 patient infected in HEK293 cells assessed as reduction in viral replication incubated for 48 hrs by luciferase reporter based assay. The conditions noted are these: Human immunodeficiency virus 1, clade A, HEK293, 48 h. The class given is functional, organism-based.

Test [6] has as its system Human immunodeficiency virus 1. Kind of test: Antiviral activity against wild type HIV1 clade C isolated form HIV1 patient infected in HEK293 cells assessed as reduction in viral replication incubated for 48 hrs by luciferase reporter based assay. The following applies: Human immunodeficiency virus 1, clade C, HEK293, 48 h. It is filed as functional, organism-based.
Test [7] addresses Protease (Human immunodeficiency virus 1, UniProt Q9YQ12). The test is described as follows: Inhibition of wild type HIV1 protease by FRET assay. The essentials:
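Recombinant HIV-1 protease Q7K, desalted into 20 mM sodium acetate pH 5, apparent concentration ~50 nM (UV 280 nm). Inhibitors in DMSO, 12 concentrations, added with protease to buffer pH 4.7 (0.1 M NaOAc, 1 M NaCl, 1 mM EDTA, 1 mM DTT, 2% DMSO, 1 mg/mL BSA). Cleavage started by injecting EDANS/DABCYL peptide substrate. Ki from initial velocities fitted to the Morrison equation.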

Sequence of Protease (Q9YQ12 whole entry): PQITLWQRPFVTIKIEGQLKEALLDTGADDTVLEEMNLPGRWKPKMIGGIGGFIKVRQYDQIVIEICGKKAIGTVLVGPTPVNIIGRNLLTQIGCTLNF

`CC(C)CN(C[C@@H](O)[C@H](Cc1ccccc1)NC(=O)O[C@H]1CCOC1)S(=O)(=O)c1ccc(N)cc1`: the concentration for a half-maximal effect (EC50) was 17.5 nM in test [1]; 15.6 nM in test [2]; 3 nM in test [3]; 1.8 nM in test [4]; 2.6 nM in test [5]; 3.7 nM in test [6].

For the compound `CC(C)CN(C[C@@H](O)[C@H](Cc1ccccc1)NC(=O)O[C@H]1CO[C@H]2OCC[C@H]21)S(=O)(=O)c1ccc(N)cc1`, the concentration for a half-maximal effect (EC50) in test [2] turned out to be 0.23 nM; in test [3], 0.25 nM; in test [4] it was 0.15 nM; in test [5], 0.3 nM; in test [6], 0.18 nM.

As to `CCCCCN(C[C@@H](O)[C@H](Cc1ccccc1)NC(=O)OCCN1CCNC1=O)S(=O)(=O)c1ccc(OC)cc1`, the inhibitory constant (Ki) in test [7] turned out to be 0.398 nM.

The compound `CCCCCN(C[C@@H](O)[C@H](Cc1ccccc1)NC(=O)O[C@@H]1CCOC1=O)S(=O)(=O)c1ccc(OC)cc1` gave an inhibition constant (Ki) in test [7] of 65.9 nM.

`CCCCCN(C[C@@H](O)[C@H](Cc1ccccc1)NC(=O)OC[C@@H]1CCC(=O)N1)S(=O)(=O)c1ccc(OC)cc1` yielded a Ki in test [7] of 0.624 nM.

As for `CCCCCN(C[C@@H](O)[C@H](Cc1ccccc1)NC(=O)OCCNC(=O)C(F)(F)F)S(=O)(=O)c1ccc2ncsc2c1`, in test [7], the Ki worked out at 19.7 nM.

On to `CCCCCN(C[C@@H](O)[C@H](Cc1ccccc1)NC(=O)OCCNC(=O)C(Cl)Cl)S(=O)(=O)c1ccc2ncsc2c1`, for which the 50% effective concentration (EC50) was determined as 285 nM in test [1]; 254 nM in test [2]; 38.3 nM in test [3]; 30.3 nM in test [4]; 79.2 nM in test [5]; 67 nM in test [6].

Take `CCCCCN(C[C@@H](O)[C@H](Cc1ccccc1)NC(=O)O[C@H](C)CCC(C)=O)S(=O)(=O)c1ccc2ncsc2c1`: the affinity in test [7] corresponds to a Ki of 3.38 nM.

`CCCCCN(C[C@@H](O)[C@H](Cc1ccccc1)NC(=O)OCCNC(=O)OC(C)(C)C)S(=O)(=O)c1ccc2ncsc2c1` showed an inhibition constant Ki in test [7] of 1.29 nM.

In turn, `CCCCCN(C[C@@H](O)[C@H](Cc1ccccc1)NC(=O)OC[C@@H](C)C(=O)OC)S(=O)(=O)c1ccc2ncsc2c1` had an inhibitory constant (Ki) in test [7] of 3.34 nM.

In test [7], `CCCCCN(C[C@@H](O)[C@H](Cc1ccccc1)NC(=O)O[C@@H]1CCOC1=O)S(=O)(=O)c1ccc2ncsc2c1` showed a Ki of 42.1 nM.

For `CCCCCN(C[C@@H](O)[C@H](Cc1ccccc1)NC(=O)OC[C@@H]1CCC(=O)N1)S(=O)(=O)c1ccc2ncsc2c1`, the half-maximal effective concentration (EC50) in test [1] stood at 174 nM; in test [2] it was 130 nM; in test [3] it was 58.9 nM; in test [4] it was 44.8 nM; in test [5], 82.7 nM; in test [6] it was 96.5 nM.

In the case of `CC[C@H](C)CN(C[C@@H](O)[C@H](Cc1ccccc1)NC(=O)OCCNC(=O)C(F)(F)F)S(=O)(=O)c1ccc2ncsc2c1`, the Ki in test [7] came to 9.13 nM.

With `CC[C@H](C)CN(C[C@@H](O)[C@H](Cc1ccccc1)NC(=O)OCCNC(=O)C(Cl)Cl)S(=O)(=O)c1ccc2ncsc2c1`, the EC50 is 189 nM in test [1]; 144 nM in test [2]; 43 nM in test [3]; 28.6 nM in test [4]; 64.1 nM in test [5]; 88 nM in test [6].

In the case of `CC[C@H](C)CN(C[C@@H](O)[C@H](Cc1ccccc1)NC(=O)OCCNC(=O)OC(C)(C)C)S(=O)(=O)c1ccc2ncsc2c1`, the EC50 amounted to 918 nM in test [1]; 756 nM in test [2]; 198 nM in test [3]; 183 nM in test [4]; 231 nM in test [5]; 331 nM in test [6].

The compound `CC[C@H](C)CN(C[C@@H](O)[C@H](Cc1ccccc1)NC(=O)OC[C@@H](C)C(=O)OC)S(=O)(=O)c1ccc2ncsc2c1` gave an inhibitory constant (Ki) in test [7] of 1.39 nM.

Regarding `CC[C@H](C)CN(C[C@@H](O)[C@H](Cc1ccccc1)NC(=O)OCCN1CCNC1=O)S(=O)(=O)c1ccc2ncsc2c1`, the concentration giving a half-maximal response (EC50) in test [1] was determined as 88.1 nM; in test [2] it was 50.4 nM; in test [3] it was 34.8 nM; in test [4] it was 21.6 nM; in test [5] it was 31.4 nM; in test [6], 49.3 nM.

Consider `CC[C@H](C)CN(C[C@@H](O)[C@H](Cc1ccccc1)NC(=O)OC[C@@H]1CCC(=O)N1)S(=O)(=O)c1ccc2ncsc2c1`, for which the EC50 in test [1] stood at 35.6 nM; in test [2] it was 21.1 nM; in test [3], 15.5 nM; in test [4] it was 16.4 nM; in test [5], 25.1 nM; in test [6], 13.2 nM.

In the case of `CCCCCN(C[C@@H](O)[C@H](Cc1ccccc1)NC(=O)O[C@H](C)CC(=O)OC)S(=O)(=O)c1ccc(OC)cc1`, the Ki in test [7] came out at 17.2 nM.

In the case of `CCCCCN(C[C@@H](O)[C@H](Cc1ccccc1)NC(=O)OCCNC(=O)C(F)(F)F)S(=O)(=O)c1ccc(OC)cc1`, in test [7], the Ki is 31.4 nM.

`CCCCCN(C[C@@H](O)[C@H](Cc1ccccc1)NC(=O)O[C@H](C)CCC(C)=O)S(=O)(=O)c1ccc(OC)cc1`: the affinity in test [7] corresponds to a Ki of 6.98 nM.

As for `CCCCCN(C[C@@H](O)[C@H](Cc1ccccc1)NC(=O)OCCNC(=O)OC(C)(C)C)S(=O)(=O)c1ccc(OC)cc1`, the inhibition constant Ki in test [7] stood at 2.95 nM.

`CC[C@H](C)CN(C[C@@H](O)[C@H](Cc1ccccc1)NC(=O)OC(C)(C)C)S(=O)(=O)c1ccc2ncsc2c1` came in with an inhibition constant (Ki) in test [7] of 0.243 nM.

Turning to `CC[C@H](C)CN(C[C@@H](O)[C@H](Cc1ccccc1)NC(=O)OCCNC(=O)C(F)(F)F)S(=O)(=O)c1ccc(OC)cc1`, in test [7], affinity was put at a Ki of 11.9 nM.

As to `CC[C@H](C)CN(C[C@@H](O)[C@H](Cc1ccccc1)NC(=O)O[C@H](C)CCC(C)=O)S(=O)(=O)c1ccc(OC)cc1`, the Ki in test [7] is 0.426 nM.

In test [7], `CC[C@H](C)CN(C[C@@H](O)[C@H](Cc1ccccc1)NC(=O)OCCNC(=O)OC(C)(C)C)S(=O)(=O)c1ccc(OC)cc1` yielded an inhibition constant Ki of 2.01 nM.

Turning to `CC[C@H](C)CN(C[C@@H](O)[C@H](Cc1ccccc1)NC(=O)OC[C@@H](C)C(=O)OC)S(=O)(=O)c1ccc(OC)cc1`, the EC50 is 56 nM in test [1]; 41.8 nM in test [2]; 30.9 nM in test [3]; 20.6 nM in test [4]; 24.9 nM in test [5]; 36.3 nM in test [6].

With `CC[C@H](C)CN(C[C@@H](O)[C@H](Cc1ccccc1)NC(=O)OCCN1CCNC1=O)S(=O)(=O)c1ccc(OC)cc1`, the EC50 in test [1] amounted to 132 nM; in test [2], 113 nM; in test [3], 84.4 nM; in test [4], 57.3 nM; in test [5], 95.4 nM; in test [6], 135 nM.

Consider `CC[C@H](C)CN(C[C@@H](O)[C@H](Cc1ccccc1)NC(=O)OCCN1CCOC1=O)S(=O)(=O)c1ccc(OC)cc1`, for which the concentration giving a half-maximal response (EC50) stood at 74.4 nM in test [1]; 56.1 nM in test [2]; 40.5 nM in test [3]; 27.8 nM in test [4]; 43.3 nM in test [5]; 57.3 nM in test [6].

In test [7], `CC[C@H](C)CN(C[C@@H](O)[C@H](Cc1ccccc1)NC(=O)O[C@@H]1CCOC1=O)S(=O)(=O)c1ccc(OC)cc1` had a Ki of 35.1 nM.

`CC[C@H](C)CN(C[C@@H](O)[C@H](Cc1ccccc1)NC(=O)OC[C@@H]1CCC(=O)N1)S(=O)(=O)c1ccc(OC)cc1`: the EC50 in test [1] turned out to be 72.2 nM; in test [2], 37.1 nM; in test [3] it was 43.9 nM; in test [4], 38.5 nM; in test [5], 64.5 nM; in test [6] it was 44.1 nM.

By EC50 is commonly meant the concentration needed to bring the measured effect to its halfway point. What is called Ki is the equilibrium dissociation constant of an inhibitor or competing ligand from its target.
